The results in this text go back to ChEMBL document CHEMBL1129319, “Design and synthesis of new linear and cyclic bradykinin antagonists” (J Med Chem, 1996).

Calls of active or inactive are those of the source. No cut-off for these calls is given here. Numbered stars: 1 amine (or outer) side, 2 acyl side, 3 side chain; on linkers, the order of the positions; unused ones are H or OH. Square brackets hold non-standard residues; d marks the D form. Peptide text beside a SMILES is read from it. * marks the point of attachment. ξ: configuration not given here. X1 = NC(N)=NCCC[C@@H](NC(=O)[C@H](Cc1ccccc1)NC(=O)N1CCC[C@H]1C(=O)[C@H](CO)N*)C(=O)O; Pentanoyl(5-guanidino) = NC(N)=NCCCCC(=O)*; Butanoyl(4-guanidino) = N=C(N)NCCCC(=O)*; Oic(3aξ,7aξ) = O=C(O)[C@@H]1CC2CCCCC2N1; NH(CH2)9CO = O=C(CCCCCCCCCN[*:1])[*:2]; Tic = O=C(O)[C@@H]1Cc2ccccc2CN1; 2Thi = N[C@@H](Cc1cccs1)C(=O)O; X2 = N=C(N)NCCCCCC(=O)*; GABA = NCCCC(=O)O

For orientation: pKb means the negative decadic logarithm of the Kb, by convention in mol/L. What is called pA2 is a measure of antagonist potency on a negative log scale.

For experiment [1], the target named is T1, B2 bradykinin receptor (Homo sapiens) (UniProt P30411).
T1 sequence (whole entry): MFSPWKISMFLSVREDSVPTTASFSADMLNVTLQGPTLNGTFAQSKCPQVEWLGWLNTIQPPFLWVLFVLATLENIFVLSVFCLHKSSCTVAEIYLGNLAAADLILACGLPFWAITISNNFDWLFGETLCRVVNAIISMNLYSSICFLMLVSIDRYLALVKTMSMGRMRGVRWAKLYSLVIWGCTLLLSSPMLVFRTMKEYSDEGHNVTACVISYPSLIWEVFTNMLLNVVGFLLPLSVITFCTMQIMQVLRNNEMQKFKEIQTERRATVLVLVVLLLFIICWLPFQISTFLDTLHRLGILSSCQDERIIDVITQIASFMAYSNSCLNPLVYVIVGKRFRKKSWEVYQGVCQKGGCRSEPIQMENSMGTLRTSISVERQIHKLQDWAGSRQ
As to the kind of experiment: Antagonistic activity against bradykinin B2 receptor as human umbilical vein contraction; in = inactive at 10e-5M. In kind it is functional, tissue-based. The essentials:
(§1)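 Endothelium-denuded human umbilical vein rings in Krebs (37 °C, 95% O2/5% CO2, pH 7.40), 2-4 g load, pretreated with indomethacin 5 × 10^-6 M and L-nitroarginine 10^-4 M; antagonist incubated 45 min before a single cumulative bradykinin curve per ring; isometric contraction as % of KCl (60 mM) reference; pKB from KB = [Ant]/(concentration ratio − 1).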

The target of the next experiment is T2, B2 bradykinin receptor (Oryctolagus cuniculus, UniProt Q28642).
T2 sequence (Q28642 whole entry): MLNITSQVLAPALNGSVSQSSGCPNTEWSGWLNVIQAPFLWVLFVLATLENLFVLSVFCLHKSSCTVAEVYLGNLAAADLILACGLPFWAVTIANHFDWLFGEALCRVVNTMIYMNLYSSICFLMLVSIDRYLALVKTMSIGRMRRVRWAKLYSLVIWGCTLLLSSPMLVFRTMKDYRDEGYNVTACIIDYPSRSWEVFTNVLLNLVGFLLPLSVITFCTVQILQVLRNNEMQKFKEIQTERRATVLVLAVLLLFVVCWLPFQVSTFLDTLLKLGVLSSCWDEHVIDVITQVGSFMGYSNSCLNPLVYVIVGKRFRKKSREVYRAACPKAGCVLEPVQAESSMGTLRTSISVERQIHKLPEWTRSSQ
Nature of the experiment: In vitro antagonistic activity against kinin-induced rabbit jugular vein contraction. In kind it is functional. The note with it: for Kb: read-out: pA2 (converted). In outline: (§2)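 Rabbit jugular vein rings (B2 tissue), reference KCl 60 mM contraction then 45 min rest; antagonist, usually 10-7, 10^-6 and 10^-5 M, incubated 45 min before cumulative bradykinin; one curve per ring; pA2 by Tallarida's method with Schild slope constrained to unity, or pKB from EC50 ratio when activity appeared only at 10^-5 M.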

The target in experiment [2] is T3, B2 bradykinin receptor (Oryctolagus cuniculus) (UniProt Q28642).
T3 sequence (whole entry): T2 sequence (Q28642 whole entry)
As to the kind of experiment: In vitro antagonistic activity against kinin-induced rabbit jugular vein contraction by bradykinin B2 receptor; in = inactive at 10e-5M. In kind it is functional. In outline:
as §2

In experiment [3] the target is T1, B2 bradykinin receptor (Homo sapiens). Nature of the experiment: Antagonistic activity against bradykinin B2 receptor as human umbilical vein contraction. In kind it is functional, tissue-based. In outline:
as §1

Experiment [4] addresses T3, B2 bradykinin receptor (Oryctolagus cuniculus). Nature of the experiment: In vitro antagonistic activity against kinin-induced rabbit jugular vein contraction by bradykinin B2 receptor; in = inactive at 10e-5M. In kind it is functional. The essentials:
as §2

For the compound `N=C(N)NCCC[C@@H]1NC(=O)[C@@H]2CC3CCCCC3N2C(=O)[C@H]2Cc3ccccc3CN2C(=O)[C@H](Cc2cccs2)NC(=O)CCCNC1=O` (some centres undefined), in experiment [1], the pKb result is “inactive”. The Kb on B2 bradykinin receptor is 324 nM.

On to `N=C(N)NCCCCC(=O)N[C@@H](Cc1cccs1)C(=O)N1Cc2ccccc2C[C@H]1C(=O)N1C2CCCCC2C[C@H]1C(=O)N[C@@H](CCCNC(=N)N)C(=O)O` (some centres undefined) ({Pentanoyl(5-guanidino)}-[2Thi][Tic][Oic(3aξ,7aξ)]R-OH), for which the Kb at B2 bradykinin receptor was 3020 nM.

In the case of `NCC(=O)N[C@@H](Cc1ccccc1)C(=O)N1Cc2ccccc2C[C@H]1C(=O)N1C2CCCCC2C[C@H]1C(=O)N[C@@H](CCCN=C(N)N)C(=O)O` (some centres undefined) (H-GF[Tic][Oic(3aξ,7aξ)]R-OH), the pKb result in experiment [1] was “inactive”. The Kb on B2 bradykinin receptor is 851 nM.

In the case of `C[C@@H]1NC(=O)[C@@H](Cc2ccccc2)NC(=O)CCCNC(=O)[C@H](CCCN=C(N)N)NC(=O)[C@@H]2CC3CCCCC3N2C(=O)[C@H]2Cc3ccccc3CN2C1=O` (some centres undefined), the pA2 result in experiment [2] is “inactive”.

Take `N=C(N)NCCC[C@@H]1NC(=O)[C@@H]2CC3CCCCC3N2C(=O)[C@H]2Cc3ccccc3CN2C(=O)[C@H](Cc2cccs2)NC(=O)CNC1=O` (some centres undefined): the Kb at B2 bradykinin receptor was 40.7 nM. In addition, the pKb in experiment [3] stood at 4.93.

Turning to `N=C(N)NCCC[C@@H]1NC(=O)[C@@H]2CC3CCCCC3N2C(=O)[C@H]2Cc3ccccc3CN2C(=O)[C@H](CO)NC(=O)[C@@H]2Cc3ccccc3CN2C(=O)CCCNC1=O` (some centres undefined), the Kb at B2 bradykinin receptor was 437 nM.

On B2 bradykinin receptor, `NCCCC[C@@H]1NC(=O)[C@H](CCCN=C(N)N)NC(=O)[C@@H]2C[C@@H]3CCCC[C@@H]3N2C(=O)[C@H]2Cc3ccccc3CN2C(=O)[C@H](Cc2cccs2)NC1=O` yielded a pA2 of 6.84.

`CN1CC(=O)N[C@@H](Cc2cccs2)C(=O)N2Cc3ccccc3C[C@@H]2C(=O)N2C3CCCCC3C[C@H]2C(=O)N[C@@H](CCCN=C(N)N)C1=O` (some centres undefined): on B2 bradykinin receptor, the Kb was 219 nM.

On to `N=C(N)NCCC[C@@H]1NC(=O)[C@H](CCCNC(=N)N)NC(=O)[C@@H]2CC3CCCCC3N2C(=O)[C@H]2Cc3ccccc3CN2C(=O)[C@H](Cc2cccs2)NC1=O` (some centres undefined), for which the Kb at B2 bradykinin receptor is 75.9 nM.

As to `N=C(N)NCCCCCC(=O)N[C@@H](Cc1cccs1)C(=O)N1Cc2ccccc2C[C@H]1C(=O)N1C2CCCCC2C[C@H]1C(=O)N[C@@H](CCCNC(=N)N)C(=O)O` (some centres undefined) (X2-[2Thi][Tic][Oic(3aξ,7aξ)]R-OH), the Kb at B2 bradykinin receptor is 3390 nM.

On to `C[C@@H]1NC(=O)CCCNC(=O)[C@H](CCCN=C(N)N)NC(=O)[C@@H]2CC3CCCCC3N2C(=O)[C@H]2Cc3ccccc3CN2C(=O)[C@H](CO)NC1=O` (some centres undefined), for which the Kb on B2 bradykinin receptor was 309 nM.

On to `NC(N)=NCCC[C@@H]1NC(=O)[C@@H]2CC3CCCCC3N2C(=O)[C@H]2Cc3ccccc3CN2C(=O)[C@H](CO)NC(=O)[C@H](Cc2cccs2)NC(=O)CCNC1=O` (some centres undefined), for which the Kb on B2 bradykinin receptor is 75.9 nM.

With `C[C@@H]1NC(=O)[C@H](Cc2cccs2)NC(=O)CCCNC(=O)[C@H](CCCN=C(N)N)NC(=O)[C@@H]2CC3CCCCC3N2C(=O)[C@H]2Cc3ccccc3CN2C1=O` (some centres undefined), the Kb on B2 bradykinin receptor was 63.1 nM.

In experiment [3], `NCC(=O)N[C@@H](Cc1cccs1)C(=O)N1Cc2ccccc2C[C@H]1C(=O)N1C2CCCCC2C[C@H]1C(=O)N[C@@H](CCCN=C(N)N)C(=O)O` (some centres undefined) (H-G[2Thi][Tic][Oic(3aξ,7aξ)]R-OH) showed a pKb of 4.79. Further, the pA2 result in experiment [2] is “inactive”.

Take `N=C(N)NCCC[C@@H]1NC(=O)[C@@H]2CC3CCCCC3N2C(=O)[C@H]2Cc3ccccc3CN2C(=O)[C@H](CO)NC(=O)[C@H](Cc2cccs2)NC(=O)CCCNC1=O` (some centres undefined): at B2 bradykinin receptor, the Kb is 45.7 nM.

In the case of `NCCCCCCCCCC(=O)N[C@@H](Cc1cccs1)C(=O)N1Cc2ccccc2C[C@H]1C(=O)N1C2CCCCC2C[C@H]1C(=O)N[C@@H](CCCN=C(N)N)C(=O)O` (some centres undefined) ({NH(CH2)9CO}-[2Thi][Tic][Oic(3aξ,7aξ)]R-OH), on B2 bradykinin receptor, the Kb is 468 nM.

On to `NCCCC(=O)N[C@@H](Cc1ccccc1)C(=O)N1Cc2ccccc2C[C@H]1C(=O)N1C2CCCCC2C[C@H]1C(=O)N[C@@H](CCCN=C(N)N)C(=O)O` (some centres undefined) (H-[GABA]F[Tic][Oic(3aξ,7aξ)]R-OH), for which, at B2 bradykinin receptor, the Kb was 363 nM.

In experiment [3], `NC(N)=NCCC[C@H](NC(=O)[C@@H](Cc1ccccc1)NC(=O)[C@@H](N)CCCN=C(N)N)C(=O)N1CCC[C@H]1C(=O)N1CCC[C@H]1C(=O)NCC(=O)N[C@@H](Cc1ccccc1)C(=O)N[C@@H](CO)C(=O)[C@@H]1CCCN1C(=O)N[C@@H](Cc1ccccc1)C(=O)N[C@H](CCCN=C(N)N)C(=O)O` (H-R[dF]RPPGF-X1) returned a pKb of 5.16.

For the compound `N=C(N)NCCC[C@H](NC(=O)[C@@H]1CC2CCCCC2N1C(=O)[C@@H]1Cc2ccccc2CN1C(=O)[C@H](CO)NC(=O)[C@@H]1Cc2ccccc2CN1)C(=O)O` (some centres undefined) (H-[Tic]S[Tic][Oic(3aξ,7aξ)]R-OH), the pA2 entry in experiment [4] is “inactive”.

For `N=C(N)NCCC[C@@H]1NC(=O)[C@@H]2CC3CCCCC3N2C(=O)[C@H]2Cc3ccccc3CN2C(=O)[C@H](Cc2ccccc2)NC(=O)CNC1=O` (some centres undefined), on B2 bradykinin receptor, the Kb is 117 nM. In experiment [3], the negative-log Kb (pKb) turned out to be 5.13.

Regarding `NC(N)=NCCC[C@H](NC(=O)[C@@H]1CC2CCCCC2N1C(=O)[C@@H]1Cc2ccccc2CN1C(=O)[C@H](Cc1cccs1)NC(=O)[C@@H](N)CCCN=C(N)N)C(=O)O` (some centres undefined) (H-R[2Thi][Tic][Oic(3aξ,7aξ)]R-OH), the Kb at B2 bradykinin receptor is 794 nM.

Take `C[C@@H]1NC(=O)[C@H](Cc2c[nH]c3ccccc23)NC(=O)CCCNC(=O)[C@H](CCCN=C(N)N)NC(=O)[C@@H]2CC3CCCCC3N2C(=O)[C@H]2Cc3ccccc3CN2C1=O` (some centres undefined): on B2 bradykinin receptor, the Kb was 490 nM.

`NCCCC(=O)N[C@@H](Cc1cccs1)C(=O)N1Cc2ccccc2C[C@H]1C(=O)N1C2CCCCC2C[C@H]1C(=O)N[C@@H](CCCN=C(N)N)C(=O)O` (some centres undefined) (H-[GABA][2Thi][Tic][Oic(3aξ,7aξ)]R-OH): in experiment [1], the pKb result was “inactive”. Moreover, on B2 bradykinin receptor, the Kb is 251 nM.

As for `C[C@@H]1NC(=O)CNC(=O)[C@H](CCCN=C(N)N)NC(=O)[C@@H]2CC3CCCCC3N2C(=O)[C@H]2Cc3ccccc3CN2C1=O` (some centres undefined), on B2 bradykinin receptor, the Kb was 240 nM.

Turning to `NC(N)=NCCC[C@H](NC(=O)[C@@H]1CC2CCCCC2N1C(=O)[C@@H]1Cc2ccccc2CN1C(=O)[C@H](CO)NC(=O)[C@@H](N)Cc1cccs1)C(=O)O` (some centres undefined) (H-[2Thi]S[Tic][Oic(3aξ,7aξ)]R-OH), in experiment [4], the pA2 entry was “inactive”.

As to `NC(N)=NCCC[C@H](NC(=O)[C@@H]1CC2CCCCC2N1C(=O)[C@@H]1Cc2ccccc2CN1C(=O)[C@H](CO)NC(=O)[C@@H](N)Cc1ccccc1)C(=O)O` (some centres undefined) (H-FS[Tic][Oic(3aξ,7aξ)]R-OH), the Kb at B2 bradykinin receptor was 912 nM.

As to `N=C(N)NCCC[C@@H]1NC(=O)[C@@H]2CC3CCCCC3N2C(=O)[C@H]2Cc3ccccc3CN2C(=O)[C@H](CO)NC(=O)[C@H](c2ccccc2)NC(=O)CCCNC1=O` (some centres undefined), the Kb at B2 bradykinin receptor was 537 nM.

Regarding `N=C(N)NCCCC(=O)N[C@@H](Cc1cccs1)C(=O)N1Cc2ccccc2C[C@H]1C(=O)N1C2CCCCC2C[C@H]1C(=O)N[C@@H](CCCNC(=N)N)C(=O)O` (some centres undefined) ({Butanoyl(4-guanidino)}-[2Thi][Tic][Oic(3aξ,7aξ)]R-OH), the pA2 result in experiment [2] was “inactive”.
